In experiment [1] the test system is MCF7. In words: Cytotoxicity against human MCF7 cells assessed as cell growth inhibition incubated for 3 days by trypan blue exclusion assay. In kind it is functional, cell-based. Conditions: MCF7, 72 h. Summed up: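 MCF-7 human breast carcinoma cells; growth inhibition; triplicate experiments.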
The target in experiment [2] is Tubulin. In words: Inhibition of tubulin (unknown origin) polymerization preincubated for 15 mins followed by GTP addition by turbidity based spectrophotometer analysis. In kind it is protein-complex assay, Homo sapiens.
For experiment [3], the target named is Tubulin (Homo sapiens) (UniProt P68371+Q9H4B7+P0DPH7+P68366+Q13509+Q71U36+P04350+Q3ZCM7+P07437+P68363+Q9BQE3+Q6PEY2+Q13885+Q9BVA1+Q9BUF5). Nature of the experiment: Inhibition of [3H]colchicine binding to tubulin (unknown origin) at 5 uM incubated for 10 mins relative to control. It counts as protein-complex assay.
The subject of experiment [4] is LAMA-84. Nature of the experiment: Antiproliferative activity against human LAMA-84 cells overexpressing BCR/ABL assessed as cell growth inhibition.
For experiment [5], the system named is LAMA-84. In words: Antiproliferative activity against human LAMA-84 cells assessed as cell growth inhibition incubated for 48 hrs by MTT assay. To be noted: LAMA-84, 48 h. (In general: Formazan colour is commonly taken as a measure of viable cells.)
In experiment [6] the test system is OVCAR-8. Nature of the experiment: Cytotoxicity against human OVCAR-8 cells assessed as cell growth inhibition incubated for 3 days by trypan blue exclusion assay. It counts as functional, cell-based. To be noted: OVCAR-8, 72 h.
In experiment [7] the test system is NCI/ADR-RES. In words: Cytotoxicity against human NCI/ADR-RES cells overexpressing p-glycoprotein assessed as cell growth inhibition incubated for 3 days by trypan blue exclusion assay. In kind it is functional, cell-based. Conditions: 72 h.
Experiment [8] deals with KU812 cell line. Nature of the experiment: Antiproliferative activity against human KU812 cells expressing BCR/ABL assessed as cell growth inhibition. It counts as functional, cell-based. The essentials:
(§1)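 KU812 or LAMA84 CML blast-crisis cells (BCR/ABL-expressing) exposed to increasing doses for 48 h; proliferation read by MTT assay; triplicate experiments.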

The subject of experiment [9] is LAMA-84. Nature of the experiment: Antiproliferative activity against human LAMA-84 cells expressing BCR/ABL assessed as cell growth inhibition. It counts as functional, cell-based. The essentials:
as §1

SMILES strings stand for the structures. Counter-ions that a name gives are not always drawn.

`COc1cc(C(=O)c2cn(-c3ccccc3)cc2-c2ccc(F)cc2)cc(OC)c1OC`: the results for the IC50 in experiment [1] and in [2] were 78 nM and 760 nM, respectively. Also, the inhibition – broadly, the share of the control response that was lost under treatment – in experiment [3] turned out to be 47%.

Regarding `COc1cc(C(=O)c2cn(-c3ccccc3)cc2-c2ccccc2F)cc(OC)c1OC`, the IC50 (as a rule, the concentration that inhibits the measured activity by half) in experiment [1] is 30 nM; in [2] it was 580 nM. In addition, the inhibition in [3] is 72%.

For the compound `Cc1ccc(NC(=O)c2ccc(CN3CCN(C)CC3)cc2)cc1Nc1nccc(-c2cccnc2)n1` [IMATINIB MESYLATE], the concentration for half-maximal inhibition (IC50) in [4] and in experiment [5] was 100 nM throughout.

On to `COc1cc(C(=O)c2cn(-c3cccc(F)c3)cc2-c2ccccc2)cc(OC)c1OC`, for which the IC50 in experiment [1] worked out at 350 nM; in [2] it was 2900 nM. In addition, the inhibition in [3] was 42%.

Take `COc1cc(C(=O)c2cn(-c3ccccc3)cc2-c2cccc(C)c2)cc(OC)c1OC`: the IC50 turned out to be 450 nM in [1] and 1600 nM in experiment [2]. Moreover, the inhibition in experiment [3] turned out to be 5.7%.

`COc1cc(C(=O)c2cn(-c3ccccc3)cc2-c2ccccc2)cc(OC)c1OC`: the IC50 amounted to 35 nM in [1] and 1100 nM in experiment [2]. In addition, the inhibition in experiment [3] is 66%.

Take `COc1cc(C(=O)c2cn(-c3ccc(F)cc3)cc2-c2ccccc2)cc(OC)c1OC`: the IC50 in [1] was determined as 15 nM; in [2], 1300 nM; in experiment [6], 180 nM; in experiment [7] it was 110 nM. The inhibition in experiment [3] was 62%.

For `COc1cc(C(=O)c2ccn(-c3cccc(N)c3)c2)cc(OC)c1OC`, the IC50 in [8] and in [9] was 28 nM throughout.

For the origin of these results see ChEMBL document CHEMBL5252540, “3-Aroyl-1,4-diarylpyrroles Inhibit Chronic Myeloid Leukemia Cell Growth through an Interaction with Tubulin” (ACS Med Chem Lett, 2017).
